Results from different studies.
Lines come from different studies, so protocols differ.
Technique: competition with immobilised ligand
RPS6KA1 C-terminal kinase domain: Ribosomal protein S6 kinase alpha-1, C-terminal kinase domain (RPS6KA1, Homo sapiens, UniProt Q15418)
RPS6KA1 N-terminal kinase domain: Ribosomal protein S6 kinase alpha-1, N-terminal kinase domain (RPS6KA1, Homo sapiens, UniProt Q15418)

The remaining binding of O=C(N1CCS(=O)(=O)CC1)N1C[C@H](c2ccc(OC(F)(F)F)cc2)C[C@H](c2nc(C3CC3)no2)C1 is reported as 100% (RPS6KA1 C-terminal kinase domain; cell-free assay; 1 µM).
For CN(C)c1nccc(-c2cnn3ncccc23)n1, the remaining binding was 100% (RPS6KA1 C-terminal kinase domain; binding; 1 µM).
The remaining binding of COc1ccc2c(c1)O[C@@H](c1ccc(OC)c(OC)c1)C[C@H]2NC(=O)C1(c2ccc3c(c2)OC(F)(F)O3)CC1 is reported as 85% (RPS6KA1 C-terminal kinase domain; cell-free assay; 1 µM).
C=CC(=O)N1CCC(C(=O)NCC(=O)N2CCN(c3nc(-c4cnc(N)nc4C(F)F)nc(N4CCOCC4)n3)CC2)CC1 gave a remaining binding of 100% (RPS6KA1 C-terminal kinase domain; binding; 1 µM).
With c1cncc(-c2cccc(Nc3nccc(NC4CCCCC4)n3)c2)c1 the remaining binding was 9.9% (RPS6KA1 N-terminal kinase domain; binding; 10 µM).
The remaining binding of O=C(c1ccc(Nc2nccc(-c3cc4ccccc4s3)n2)cc1)N1CCC(N2CCCC2)CC1 is reported as 60% (RPS6KA1 C-terminal kinase domain; binding; 1 µM).
CN(c1nccc(-c2cnn3ncccc23)n1)C1CC1 gave a remaining binding of 100% (RPS6KA1 N-terminal kinase domain; binding; 1 µM).
O=C(c1ccc(Nc2ncc(Cl)c(-c3ccc(Cl)s3)n2)cc1)N1CCC(N2CCCC2)CC1 has a remaining binding of 53% (RPS6KA1 N-terminal kinase domain; binding; 1 µM).
The remaining binding of CO[C@H]1CC[C@H](CNc2ccc(S(=O)(=O)NC(=O)c3ccc(N4CCN(CC5=C(c6ccc(Cl)cc6)CC(C)(C)CC5)CC4)cc3Oc3cnc4[nH]ccc4c3)cc2[N+](=O)[O-])CC1 is reported as 73% (RPS6KA1 C-terminal kinase domain; cell-free assay; 1 µM).
C[C@@H]1CCN(c2nccc(-c3cnn4ncccc34)n2)C1 has a remaining binding of 100% (RPS6KA1 N-terminal kinase domain; binding; 1 µM).
The remaining binding of COc1ncc2cc3ccccc3nc2c1C#N is reported as 49% (RPS6KA1 C-terminal kinase domain; cell-free assay; 5 µM).
O=C(Nc1cccnn1)N1CC(C/C=C/c2cncc(Oc3ccc(C(F)(F)F)cn3)n2)C1 gave a remaining binding of 92% (RPS6KA1 C-terminal kinase domain; cell-free assay; 1 µM).
The remaining binding of O=C(NCC1CCOCC1)c1n[nH]cc1NC(=O)c1c(F)cccc1F is reported as 93% (RPS6KA1 N-terminal kinase domain; binding; 1 µM).
With Cc1cnn2ncc(-c3ccnc(N(C)C)n3)c2c1 the remaining binding was 64% (RPS6KA1 C-terminal kinase domain; binding; 1 µM).
For CNCc1ccccc1-c1csc([C@H](C)Nc2nc(C)nc3cc(OC)c(OC)cc23)c1, the remaining binding was 100% (RPS6KA1 C-terminal kinase domain; cell-free assay; 1 µM).
With N[C@@H]1CCN(c2nccc(-c3cnn4ncccc34)n2)C1 the remaining binding was 100% (RPS6KA1 N-terminal kinase domain; binding; 1 µM).
For CNC(=O)[C@@H]1CC[C@@H](n2c(-c3ccc4cnccc4c3)nc3ccc(C(=O)NCc4cccc(C(N)=O)c4)cc32)C1, the remaining binding was 100% (RPS6KA1 N-terminal kinase domain; binding; 1 µM).
With CC1CCCN1c1nccc(-c2cnn3ncccc23)n1 (stereo not drawn) the remaining binding was 100% (RPS6KA1 N-terminal kinase domain; binding; 1 µM).
With CCN1CCN(Cc2ccc(C(=O)Nc3ccc(C)c(Oc4ccc5c(c4)CC(=O)N5)c3)cc2C(F)(F)F)CC1 the remaining binding was 95% (RPS6KA1 C-terminal kinase domain; binding; 1 µM).
For CC(C)CC(=O)N1CCc2nc(-c3ccc(Br)cc3)nc(N(C)Cc3ccccc3)c2C1, the remaining binding was 93% (RPS6KA1 N-terminal kinase domain; cell-free assay; 0.1 µM).
O=C(c1ccc(Nc2ncc(Cl)c(-c3cc4ccccc4s3)n2)cc1)N1CCC(N2CCCC2)CC1 gave a remaining binding of 63% (RPS6KA1 N-terminal kinase domain; binding; 1 µM).
